# PMC4832308 (Cancer, 2015)
# Test system: patients with advanced solid tumors or multiple myeloma
# Assay: phase 1 dose escalation: safety, tolerability, DLT, MTD
# Type: in vivo, human
# In short: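 Modified accelerated titration from 7.5 mg, oral daily in 28-day cycles. Single-patient cohorts used 100% increments until the first drug-related grade ≥2 toxicity, then 6-patient cohorts used ~50% steps. A dose with ≥2 DLTs was nontolerated. MTD was the last lower dose with 0–1 of 6 DLTs in cycle 1. Adverse events were graded by NCI CTCAE version 4.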
smiles,measurement,setting,value
CO[C@H]1CC[C@H](N2C(=O)CNc3ncc(-c4ccc(C(C)(C)O)nc4)nc32)CC1 [CC‐223],Arthralgia (treatment‐related AE),"7.5 mg, Any Grade",0 n (%)
same,Asthenia (treatment‐related AE),"7.5 mg, Any Grade",0 n (%)
same,Decreased appetite (treatment‐related AE),"7.5 mg, Any Grade",0 n (%)
same,Diarrhea (treatment‐related AE),"7.5 mg, Any Grade",0 n (%)
same,Dry mouth (treatment‐related AE),"7.5 mg, Any Grade",0 n (%)
same,Dysgeusia (treatment‐related AE),"7.5 mg, Any Grade",1 (100) n (%)
same,Dyspnea (treatment‐related AE),"7.5 mg, Any Grade",0 n (%)
same,Fatigue (treatment‐related AE),"7.5 mg, Any Grade",1 (100) n (%)
same,Hyperglycemia (treatment‐related AE),"7.5 mg, Any Grade",0 n (%)
same,Increased glycosylated hemoglobin (treatment‐related AE),"7.5 mg, Any Grade",0 n (%)
same,Mucositis (treatment‐related AE),"7.5 mg, Any Grade",0 n (%)
same,Nausea (treatment‐related AE),"7.5 mg, Any Grade",1 (100) n (%)
same,Pruritus (treatment‐related AE),"7.5 mg, Any Grade",0 n (%)
same,Rash (treatment‐related AE),"7.5 mg, Any Grade",0 n (%)
same,Rash pruritic (treatment‐related AE),"7.5 mg, Any Grade",0 n (%)
same,Thrombocytopenia (treatment‐related AE),"7.5 mg, Any Grade",0 n (%)
same,Vomiting (treatment‐related AE),"7.5 mg, Any Grade",0 n (%)
same,Arthralgia (treatment‐related AE),"7.5 mg, Grade ≥3",0 n (%)
same,Asthenia (treatment‐related AE),"7.5 mg, Grade ≥3",0 n (%)
same,Decreased appetite (treatment‐related AE),"7.5 mg, Grade ≥3",0 n (%)
same,Diarrhea (treatment‐related AE),"7.5 mg, Grade ≥3",0 n (%)
same,Dry mouth (treatment‐related AE),"7.5 mg, Grade ≥3",0 n (%)
same,Dysgeusia (treatment‐related AE),"7.5 mg, Grade ≥3",0 n (%)
same,Dyspnea (treatment‐related AE),"7.5 mg, Grade ≥3",0 n (%)
same,Fatigue (treatment‐related AE),"7.5 mg, Grade ≥3",0 n (%)
same,Hyperglycemia (treatment‐related AE),"7.5 mg, Grade ≥3",0 n (%)
same,Increased glycosylated hemoglobin (treatment‐related AE),"7.5 mg, Grade ≥3",0 n (%)
same,Mucositis (treatment‐related AE),"7.5 mg, Grade ≥3",0 n (%)
same,Nausea (treatment‐related AE),"7.5 mg, Grade ≥3",0 n (%)
same,Pruritus (treatment‐related AE),"7.5 mg, Grade ≥3",0 n (%)
same,Rash (treatment‐related AE),"7.5 mg, Grade ≥3",0 n (%)
same,Rash pruritic (treatment‐related AE),"7.5 mg, Grade ≥3",0 n (%)
same,Thrombocytopenia (treatment‐related AE),"7.5 mg, Grade ≥3",0 n (%)
same,Vomiting (treatment‐related AE),"7.5 mg, Grade ≥3",0 n (%)
same,Dose interruptions,15 mg,2
same,Dose reductions,15 mg,0
same,Arthralgia (treatment‐related AE),"15 mg, Any Grade",0 n (%)
same,Asthenia (treatment‐related AE),"15 mg, Any Grade",1 (50) n (%)
same,Decreased appetite (treatment‐related AE),"15 mg, Any Grade",0 n (%)
same,Diarrhea (treatment‐related AE),"15 mg, Any Grade",1 (50) n (%)
same,Dry mouth (treatment‐related AE),"15 mg, Any Grade",0 n (%)
same,Dysgeusia (treatment‐related AE),"15 mg, Any Grade",1 (50) n (%)
same,Dyspnea (treatment‐related AE),"15 mg, Any Grade",0 n (%)
same,Fatigue (treatment‐related AE),"15 mg, Any Grade",1 (50) n (%)
same,Hyperglycemia (treatment‐related AE),"15 mg, Any Grade",0 n (%)
same,Increased glycosylated hemoglobin (treatment‐related AE),"15 mg, Any Grade",0 n (%)
same,Mucositis (treatment‐related AE),"15 mg, Any Grade",1 (50) n (%)
same,Nausea (treatment‐related AE),"15 mg, Any Grade",0 n (%)
same,Pruritus (treatment‐related AE),"15 mg, Any Grade",1 (50) n (%)
same,Rash (treatment‐related AE),"15 mg, Any Grade",1 (50) n (%)
same,Rash pruritic (treatment‐related AE),"15 mg, Any Grade",0 n (%)
same,Thrombocytopenia (treatment‐related AE),"15 mg, Any Grade",0 n (%)
same,Vomiting (treatment‐related AE),"15 mg, Any Grade",0 n (%)
same,Arthralgia (treatment‐related AE),"15 mg, Grade ≥3",0 n (%)
same,Asthenia (treatment‐related AE),"15 mg, Grade ≥3",0 n (%)
same,Decreased appetite (treatment‐related AE),"15 mg, Grade ≥3",0 n (%)
same,Diarrhea (treatment‐related AE),"15 mg, Grade ≥3",0 n (%)
same,Dry mouth (treatment‐related AE),"15 mg, Grade ≥3",0 n (%)
same,Dysgeusia (treatment‐related AE),"15 mg, Grade ≥3",0 n (%)
same,Dyspnea (treatment‐related AE),"15 mg, Grade ≥3",0 n (%)
same,Fatigue (treatment‐related AE),"15 mg, Grade ≥3",0 n (%)
same,Hyperglycemia (treatment‐related AE),"15 mg, Grade ≥3",0 n (%)
same,Increased glycosylated hemoglobin (treatment‐related AE),"15 mg, Grade ≥3",0 n (%)
same,Mucositis (treatment‐related AE),"15 mg, Grade ≥3",0 n (%)
same,Nausea (treatment‐related AE),"15 mg, Grade ≥3",0 n (%)
same,Pruritus (treatment‐related AE),"15 mg, Grade ≥3",0 n (%)
same,Rash (treatment‐related AE),"15 mg, Grade ≥3",0 n (%)
same,Rash pruritic (treatment‐related AE),"15 mg, Grade ≥3",0 n (%)
same,Thrombocytopenia (treatment‐related AE),"15 mg, Grade ≥3",0 n (%)
same,Vomiting (treatment‐related AE),"15 mg, Grade ≥3",0 n (%)
same,Dose interruptions,30 mg,8
same,Dose reductions,30 mg,0
same,Arthralgia (treatment‐related AE),"30 mg, Any Grade",0 n (%)
same,Asthenia (treatment‐related AE),"30 mg, Any Grade",2 (22) n (%)
same,Decreased appetite (treatment‐related AE),"30 mg, Any Grade",4 (44) n (%)
same,Diarrhea (treatment‐related AE),"30 mg, Any Grade",3 (33) n (%)
same,Dry mouth (treatment‐related AE),"30 mg, Any Grade",1 (11) n (%)
same,Dysgeusia (treatment‐related AE),"30 mg, Any Grade",0 n (%)
same,Dyspnea (treatment‐related AE),"30 mg, Any Grade",1 (11) n (%)
same,Fatigue (treatment‐related AE),"30 mg, Any Grade",4 (44) n (%)
same,Hyperglycemia (treatment‐related AE),"30 mg, Any Grade",4 (44) n (%)
same,Increased glycosylated hemoglobin (treatment‐related AE),"30 mg, Any Grade",0 n (%)
same,Mucositis (treatment‐related AE),"30 mg, Any Grade",2 (22) n (%)
same,Nausea (treatment‐related AE),"30 mg, Any Grade",4 (44) n (%)
same,Pruritus (treatment‐related AE),"30 mg, Any Grade",1 (11) n (%)
same,Rash (treatment‐related AE),"30 mg, Any Grade",1 (11) n (%)
same,Rash pruritic (treatment‐related AE),"30 mg, Any Grade",1 (11) n (%)
same,Thrombocytopenia (treatment‐related AE),"30 mg, Any Grade",1 (11) n (%)
same,Vomiting (treatment‐related AE),"30 mg, Any Grade",2 (22) n (%)
same,Arthralgia (treatment‐related AE),"30 mg, Grade ≥3",0 n (%)
same,Asthenia (treatment‐related AE),"30 mg, Grade ≥3",0 n (%)
same,Decreased appetite (treatment‐related AE),"30 mg, Grade ≥3",0 n (%)
same,Diarrhea (treatment‐related AE),"30 mg, Grade ≥3",0 n (%)
same,Dry mouth (treatment‐related AE),"30 mg, Grade ≥3",0 n (%)
same,Dysgeusia (treatment‐related AE),"30 mg, Grade ≥3",0 n (%)
same,Dyspnea (treatment‐related AE),"30 mg, Grade ≥3",0 n (%)
same,Fatigue (treatment‐related AE),"30 mg, Grade ≥3",0 n (%)
same,Hyperglycemia (treatment‐related AE),"30 mg, Grade ≥3",2 (22) n (%)
same,Increased glycosylated hemoglobin (treatment‐related AE),"30 mg, Grade ≥3",0 n (%)
same,Mucositis (treatment‐related AE),"30 mg, Grade ≥3",0 n (%)
same,Nausea (treatment‐related AE),"30 mg, Grade ≥3",0 n (%)
same,Pruritus (treatment‐related AE),"30 mg, Grade ≥3",0 n (%)
same,Rash (treatment‐related AE),"30 mg, Grade ≥3",0 n (%)
same,Rash pruritic (treatment‐related AE),"30 mg, Grade ≥3",0 n (%)
same,Thrombocytopenia (treatment‐related AE),"30 mg, Grade ≥3",0 n (%)
same,Vomiting (treatment‐related AE),"30 mg, Grade ≥3",0 n (%)
same,Dose interruptions,45 mg,5
same,Dose reductions,45 mg,1
same,Arthralgia (treatment‐related AE),"45 mg, Any Grade",2 (22) n (%)
same,Asthenia (treatment‐related AE),"45 mg, Any Grade",1 (11) n (%)
same,Decreased appetite (treatment‐related AE),"45 mg, Any Grade",3 (33) n (%)
same,Diarrhea (treatment‐related AE),"45 mg, Any Grade",4 (44) n (%)
same,Dry mouth (treatment‐related AE),"45 mg, Any Grade",2 (22) n (%)
same,Dysgeusia (treatment‐related AE),"45 mg, Any Grade",2 (22) n (%)
